ChEMBL document CHEMBL3817760, “Design, synthesis and evaluation of novel indandione derivatives as multifunctional agents with cholinesterase inhibition, anti-β-amyloid aggregation, antioxidant and neuroprotection properties against Alzheimer's disease” (Bioorg Med Chem, 2016)
The source made the active and inactive calls. No cut-off for these calls is given here.

Key:
[1] = Cytotoxicity against human SH-SY5Y cells assessed as cell viability at 50 uM after 48 hrs by MTT assay; assay type: cell-based; details: read-out: Activity
Outline: (§1)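 SH-SY5Y cells grown in DMEM with 10% FBS and 1% penicillin-streptomycin at 37°C, 5% CO2. Plated at 2000 cells/well and cultured 24 h, then exposed 48 h to compound at 1-100 μM (DMSO stock diluted in complete medium). MTT added for 4 h, formazan dissolved in DMSO, absorbance read at 570 nm (reference 630 nm). Triplicates; three independent experiments.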

[2] = Cytotoxicity against human SH-SY5Y cells assessed as cell viability at 75 uM after 48 hrs by MTT assay; assay type: cell-based; details: read-out: Activity; outline: as §1
[3] = Cytotoxicity against human SH-SY5Y cells assessed as cell viability at 100 uM after 48 hrs by MTT assay; assay type: cell-based; details: read-out: Activity; outline: as §1
SH-SY5Y [4] = assay: Cytotoxicity against human SH-SY5Y cells assessed as decrease in cell viability up to 100 uM after 24 hrs by MTT assay; assay type: cell-based
Acetylcholinesterase = Acetylcholinesterase (Electrophorus electricus, UniProt O42275); assay: Inhibition of electric eel AChE using acetylthiocholine iodide as substrate preincubated for 5 mins followed by substrate addition measured after 2 mins by Ellman's method
Cholinesterase = Cholinesterase (Equus caballus, UniProt P81908); assay: Inhibition of equine serum BuChE using butyrylthiocholine iodide as substrate preincubated for 5 mins followed by substrate addition measured after 2 mins by Ellman's method
Outline: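 BuChE from equine serum (0.06 U/mL) in 0.1 M phosphate buffer pH 8.0, compounds diluted from ethanol stocks to 1-100 µM final, standing 5 min before DTNB. Started with 0.075 M butyrylthiocholine; A412 read 2 min later at 25°C. Enzyme-free blanks and inhibitor-free full-activity controls included. Triplicates; IC50 from nonlinear regression of concentration-inhibition data.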

[5] = Selectivity index, ratio of IC50 for equine serum BuChE to IC50 for electric eel AChE
Outline: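 Ratio of IC50 values from the modified Ellman assay. Equine serum BuChE (0.06 U/mL) and electric eel AChE (0.22 U/mL), each in 0.1 M phosphate pH 8.0 with DTNB and 0.075 M thiocholine substrate, A412 at 2 min, 25°C. IC50s were means of three experiments.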

[6] = target: T1, Amyloid-beta precursor protein (Homo sapiens, UniProt P05067); assay: Inhibition of self-induced amyloid beta (1 to 42) (unknown origin) aggregation at 25 uM incubated for 48 hrs measured after 5 mins by thioflavin-T fluorescence assay
Outline: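 Aβ1-42 pretreated with HFIP, then diluted in 50 mM phosphate buffer pH 7.4 to 25 μM final. Incubated ± compound (25 μM) at 37°C for 48 h, then diluted in 50 mM glycine–NaOH pH 8.0 containing 5 μM thioflavin-T. Fluorescence read 5 min later (ex 450/em 485 nm). Inhibition % = (1−IFi/IFc)×100 after background subtraction; triplicate.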

[7] = target: T1, Amyloid-beta precursor protein; assay: Inhibition of self-induced amyloid beta (1 to 42) (unknown origin) aggregation incubated for 48 hrs measured after 5 mins by thioflavin-T fluorescence assay
[8] = target: T1, Amyloid-beta precursor protein; assay: Potency index, ratio of curcumin IC50 to compound IC50 for self-induced amyloid beta (1 to 42) (unknown origin) aggregation
[9] = target: Acetylcholinesterase (Electrophorus electricus) (UniProt O42275); assay: Mixed type inhibition of electric eel AChE at 10 to 40 nM preincubated with enzyme for 15 mins followed by substrate addition by Lineweaver-Burk plot analysis
Outline: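 Electric eel AChE with the compound, preincubated at 37°C for 15 min before substrate addition. Reciprocal (Lineweaver-Burk) plots were drawn, and their slopes were plotted against inhibitor concentration in a weighted analysis. Ki was taken as the ratio of plot intercept to slope.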

[10] = target: T1, Amyloid-beta precursor protein; assay: Inhibition of amyloid beta (1 to 42) (unknown origin) aggregation at 25 uM after 72 hrs by transmission electron microscopy
Outline: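 Aβ1-42 stock diluted in 20 mM phosphate buffer (pH 7.4) at 4°C, then incubated at 37°C with or without compound. Final concentrations per methods: peptide 50 μM, compound 25 μM; figure legend gives 25 μM each. Incubation time given as 48 h (methods) and 72 h (text). Samples placed on carbon-coated grids, stained with 1% uranyl acetate and imaged by TEM.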

SH-SY5Y [11] = assay: Antioxidant activity in human SH-SY5Y cells assessed as inhibition of H2O2-induced ROS production at 10 to 20 uM after 24 hrs by DCFH-DA fluorescent assay; assay type: functional, cell-based
Outline: (§2)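 SH-SY5Y cells seeded at 2 × 10^4/well and exposed 24 h to H2O2 (200 μM) with or without compound at 5, 10 and 20 μM. Intracellular ROS then probed with DCFH-DA for 20 min and total DCF fluorescence read on a plate reader. Mean ± S.D of three experiments, each in triplicate; one-way ANOVA with Bonferroni test.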

SH-SY5Y [12] = assay: Neuroprotective activity against H2O2-induced neurotoxicity in human SH-SY5Y cells assessed as cell viability after 24 hrs by MTT assay relative to control; assay type: functional, cell-based
Outline: (§3)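 SH-SY5Y cells seeded at 2 × 10^4/well and incubated 24 h. Medium then replaced with serum-free DMEM containing 200 μM H2O2 plus compound (5, 10, 20 μM) at 37°C for 24 h. Viability measured by MTT as % of untreated control, and morphology photographed under phase-contrast microscopy. Mean ± S.D of three experiments in triplicate; ANOVA with Bonferroni test.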

SH-SY5Y [13] = assay: Neuroprotective activity against H2O2-induced neurotoxicity in human SH-SY5Y cells assessed as change in cell morphology at 20 uM after 24 hrs by phase contrast microscopy; assay type: functional, cell-based; outline: as §3
SH-SY5Y [14] = assay: Neuroprotective activity against H2O2-induced cell death in human SH-SY5Y cells at 20 uM after 24 hrs by phase contrast microscopy; assay type: functional, cell-based; outline: as §3
SH-SY5Y [15] = assay: Neuroprotective activity against amyloid beta (1 to 42)-induced neurotoxicity in human SH-SY5Y cells assessed as cell viability treated for 24 hrs measured after 48 hrs by MTT assay; assay type: functional, cell-based
Outline: (§4)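 Aβ1-42 treated with HFIP (1 mg/ml), sonicated, left 24 h at room temperature and lyophilized; film dissolved in DMSO. SH-SY5Y cells plated at 2 × 10^4/well and allowed to attach 24 h. Aβ (25 μM) added ± compound (5-20 μM) in fresh medium. Viability measured by MTT as % of control after 48 h (methods; text says 24 h co-treatment). Morphology imaged by phase-contrast microscopy.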

SH-SY5Y [16] = assay: Neuroprotective activity against amyloid beta (1 to 42)-induced neurotoxicity in human SH-SY5Y cells assessed as change in cell morphology at 20 uM after 24 hrs by phase contrast microscopy; assay type: functional, cell-based; outline: as §4
[17] = Cytotoxicity against human SH-SY5Y cells assessed as cell viability at 1 uM after 48 hrs by MTT assay; assay type: cell-based; details: read-out: Activity; outline: as §1
[18] = Cytotoxicity against human SH-SY5Y cells assessed as cell viability at 5 uM after 48 hrs by MTT assay; assay type: cell-based; details: read-out: Activity; outline: as §1
[19] = Cytotoxicity against human SH-SY5Y cells assessed as cell viability at 10 uM after 48 hrs by MTT assay; assay type: cell-based; details: read-out: Activity; outline: as §1
[20] = Cytotoxicity against human SH-SY5Y cells assessed as cell viability at 25 uM after 48 hrs by MTT assay; assay type: cell-based; details: read-out: Activity; outline: as §1
SH-SY5Y [21] = assay: Cytotoxicity against human SH-SY5Y cells assessed as decrease in cell viability after 48 hrs by MTT assay; assay type: cell-based; outline: as §1
SH-SY5Y [22] = assay: […] in human SH-SY5Y cells at 5 to 20 uM after 24 hrs by DCFH-DA fluorescent assay; assay type: ADME, cell-based
SH-SY5Y [23] = assay: Antioxidant activity in human SH-SY5Y cells assessed as inhibition of H2O2-induced ROS production after 24 hrs by DCFH-DA fluorescent assay; assay type: functional, cell-based; outline: as §2

Sequence of Cholinesterase (P81908 whole entry): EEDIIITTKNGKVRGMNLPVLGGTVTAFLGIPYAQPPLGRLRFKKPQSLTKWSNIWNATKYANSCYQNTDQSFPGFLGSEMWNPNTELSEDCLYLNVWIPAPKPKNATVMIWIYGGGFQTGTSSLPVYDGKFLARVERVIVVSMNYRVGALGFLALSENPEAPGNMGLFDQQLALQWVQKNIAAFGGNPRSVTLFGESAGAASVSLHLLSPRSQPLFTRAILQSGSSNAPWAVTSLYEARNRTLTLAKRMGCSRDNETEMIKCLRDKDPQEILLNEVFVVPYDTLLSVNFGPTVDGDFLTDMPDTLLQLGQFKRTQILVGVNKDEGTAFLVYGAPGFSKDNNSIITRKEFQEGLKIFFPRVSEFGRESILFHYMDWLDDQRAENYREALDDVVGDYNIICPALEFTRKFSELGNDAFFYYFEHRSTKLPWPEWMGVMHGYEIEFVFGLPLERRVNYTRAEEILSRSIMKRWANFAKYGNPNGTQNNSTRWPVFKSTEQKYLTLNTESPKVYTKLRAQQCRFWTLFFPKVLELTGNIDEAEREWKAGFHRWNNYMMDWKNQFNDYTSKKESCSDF
Sequence of Acetylcholinesterase (O42275 whole entry): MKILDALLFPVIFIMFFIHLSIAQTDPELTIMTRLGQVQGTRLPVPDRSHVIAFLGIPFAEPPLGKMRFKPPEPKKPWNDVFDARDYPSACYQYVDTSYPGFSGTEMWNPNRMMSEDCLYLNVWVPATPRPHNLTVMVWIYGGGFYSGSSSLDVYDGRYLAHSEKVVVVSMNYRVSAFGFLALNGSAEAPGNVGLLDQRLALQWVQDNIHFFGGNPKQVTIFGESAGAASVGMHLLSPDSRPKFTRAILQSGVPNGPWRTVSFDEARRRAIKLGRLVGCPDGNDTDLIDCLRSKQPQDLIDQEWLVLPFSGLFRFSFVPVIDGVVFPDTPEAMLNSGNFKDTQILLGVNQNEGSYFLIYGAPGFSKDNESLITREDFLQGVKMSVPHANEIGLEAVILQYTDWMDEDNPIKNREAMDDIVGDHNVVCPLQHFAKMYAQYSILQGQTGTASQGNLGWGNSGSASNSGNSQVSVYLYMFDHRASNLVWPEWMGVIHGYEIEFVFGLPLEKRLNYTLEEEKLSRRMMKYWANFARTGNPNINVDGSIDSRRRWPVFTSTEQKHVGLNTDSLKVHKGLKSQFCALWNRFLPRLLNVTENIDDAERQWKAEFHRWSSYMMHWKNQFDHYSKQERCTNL
T1 sequence (P05067 whole entry): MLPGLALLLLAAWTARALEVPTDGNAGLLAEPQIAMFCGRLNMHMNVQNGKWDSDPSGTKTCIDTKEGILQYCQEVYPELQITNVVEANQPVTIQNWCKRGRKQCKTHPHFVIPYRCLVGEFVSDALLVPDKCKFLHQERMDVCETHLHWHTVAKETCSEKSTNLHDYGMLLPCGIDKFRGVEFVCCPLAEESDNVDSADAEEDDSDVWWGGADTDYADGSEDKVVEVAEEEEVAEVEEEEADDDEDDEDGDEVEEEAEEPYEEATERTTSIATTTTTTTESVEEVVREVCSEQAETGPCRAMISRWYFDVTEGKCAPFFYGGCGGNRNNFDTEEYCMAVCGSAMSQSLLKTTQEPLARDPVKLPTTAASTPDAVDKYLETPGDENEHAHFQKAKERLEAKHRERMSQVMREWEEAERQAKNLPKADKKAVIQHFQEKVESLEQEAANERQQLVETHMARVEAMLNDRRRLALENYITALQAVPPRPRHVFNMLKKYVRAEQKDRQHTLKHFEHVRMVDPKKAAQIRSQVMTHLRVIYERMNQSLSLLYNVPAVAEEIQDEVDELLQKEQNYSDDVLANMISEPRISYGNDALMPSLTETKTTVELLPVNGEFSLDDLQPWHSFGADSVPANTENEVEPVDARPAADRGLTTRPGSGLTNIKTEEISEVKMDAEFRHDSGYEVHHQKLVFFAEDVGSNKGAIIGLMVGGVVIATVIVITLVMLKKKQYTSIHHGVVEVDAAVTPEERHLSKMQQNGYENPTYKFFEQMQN
Sequence of Acetylcholinesterase (Electrophorus electricus) (O42275 24-633 limits assumed): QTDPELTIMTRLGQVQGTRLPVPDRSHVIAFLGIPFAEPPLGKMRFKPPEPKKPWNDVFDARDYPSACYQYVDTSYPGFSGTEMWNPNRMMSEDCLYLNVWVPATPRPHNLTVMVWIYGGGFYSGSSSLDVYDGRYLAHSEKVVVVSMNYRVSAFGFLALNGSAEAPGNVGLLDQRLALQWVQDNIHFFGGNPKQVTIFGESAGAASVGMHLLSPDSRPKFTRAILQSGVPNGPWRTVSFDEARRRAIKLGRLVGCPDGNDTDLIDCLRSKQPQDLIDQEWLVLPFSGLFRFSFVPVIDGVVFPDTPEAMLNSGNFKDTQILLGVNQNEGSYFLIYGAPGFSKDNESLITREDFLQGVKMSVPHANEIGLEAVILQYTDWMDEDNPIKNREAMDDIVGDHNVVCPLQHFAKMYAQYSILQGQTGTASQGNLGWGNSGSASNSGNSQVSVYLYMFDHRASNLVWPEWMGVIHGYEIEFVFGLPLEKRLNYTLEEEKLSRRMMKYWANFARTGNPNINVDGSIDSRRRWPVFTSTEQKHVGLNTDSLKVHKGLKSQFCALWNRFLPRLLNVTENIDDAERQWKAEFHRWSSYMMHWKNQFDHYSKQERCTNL

| SMILES | IC50 (Acetylcholinesterase) | IC50 (Cholinesterase) | Ratio IC50 [5] | inhibition [6] | also measured |
| --- | --- | --- | --- | --- | --- |
| O=C1C(=Cc2ccc(N3CCN(c4ncccn4)CC3)cc2)C(=O)c2ccccc21 | 36 nM | 2780 nM | 77.1 | 80.9% | viability at 48 h, 50 µM [1]: 89.6%; viability at 48 h, 75 µM [2]: 86.3%; viability at 48 h, 100 µM [3]: 82.3%; Activity (SH-SY5Y [4]): Non-toxic; IC50 [7]: 10100 nM; Ratio IC50 [8]: 1.5; inhibition [9]: Active; inhibition [10]: Active; inhibition (SH-SY5Y [11]): Active; Activity (SH-SY5Y [12]): Dose-dependent effect; Activity (SH-SY5Y [13]): Active; Activity (SH-SY5Y [14]): Active; Activity (SH-SY5Y [15]): Dose-dependent effect; Activity (SH-SY5Y [16]): Active; viability at 48 h, 1 µM [17]: 98.1%; viability at 48 h, 5 µM [18]: 96.4%; viability at 48 h, 10 µM [19]: 95.3%; viability at 48 h, 25 µM [20]: 93.9% |
| O=C1C(=Cc2ccc(N3CCN(c4ccc(C(F)(F)F)cc4)CC3)cc2)C(=O)c2ccccc21 | 141 nM | 2140 nM | 15.1 | 74.9% | – |
| O=C1C(=Cc2ccc(N3CCN(c4ccccn4)CC3)cc2)C(=O)c2ccccc21 | 112 nM | 880 nM | 7.8 | 70.9% | – |
| O=C1C(=Cc2ccc(N3CCN(c4ccc(Cl)cc4)CC3)cc2)C(=O)c2ccccc21 | 231 nM | 1110 nM | 4.8 | 60.8% | – |
| O=C1C(=Cc2ccc(N3CCN(C(=O)c4ccccc4)CC3)cc2)C(=O)c2ccccc21 | 14200 nM | 13400 nM | 0.9 | 53.9% | – |
| O=C1C(=Cc2ccc(N3CCN(C(c4ccccc4)c4ccccc4)CC3)cc2)C(=O)c2ccccc21 | 61 nM | 3350 nM | 54.9 | 80.6% | IC50 [7]: 11800 nM; Ratio IC50 [8]: 1.5 |
| O=C1C(=Cc2ccc(N3CCN(Cc4ccc5c(c4)OCO5)CC3)cc2)C(=O)c2ccccc21 | 131 nM | 4250 nM | 33.8 | 71.8% | – |
| O=C1C(=Cc2ccc(N3CCN(c4ccccc4)CC3)cc2)C(=O)c2ccccc21 | 2440 nM | 4660 nM | 1.9 | 57.3% | – |
| O=C1C(=Cc2ccc(N3CCN(c4ccc(F)cc4)CC3)cc2)C(=O)c2ccccc21 | 173 nM | 5130 nM | 29.6 | 61.8% | – |
| Cc1ccc(N2CCN(c3ccc(C=C4C(=O)c5ccccc5C4=O)cc3)CC2)cc1 | 251 nM | 392 nM | 1.5 | 62.4% | – |
| Cc1ccc(N2CCN(c3ccc(C=C4C(=O)c5ccccc5C4=O)cc3)CC2)c(C)c1 | 298 nM | 415 nM | 1.39 | 69.9% | – |
| O=C1C(=Cc2ccc(N3CCN(C(=O)c4ccco4)CC3)cc2)C(=O)c2ccccc21 | 48 nM | 2610 nM | 54.2 | 82.2% | viability at 48 h, 50 µM [1]: 89.6%; viability at 48 h, 75 µM [2]: 86.3%; viability at 48 h, 100 µM [3]: 82.3%; Activity (SH-SY5Y [4]): Non-toxic; Activity (SH-SY5Y [21]): Dose-dependent effect; Activity (SH-SY5Y [22]): Non-toxic; IC50 [7]: 9200 nM; Ratio IC50 [8]: 1.5; inhibition [10]: Active; inhibition (SH-SY5Y [23]): Dose-dependent effect; Activity (SH-SY5Y [12]): Dose-dependent effect; Activity (SH-SY5Y [13]): Active; Activity (SH-SY5Y [14]): Active; Activity (SH-SY5Y [15]): Dose-dependent effect; Activity (SH-SY5Y [16]): Active; viability at 48 h, 1 µM [17]: 98.1%; viability at 48 h, 5 µM [18]: 96.4%; viability at 48 h, 10 µM [19]: 95.3%; viability at 48 h, 25 µM [20]: 93.9% |
